Activity calls are given as the source filed them. The calls are words filed in the database; no cut-off is given here.
Assays:
Mus musculus [1] = assay: Effect on hepatic CycD1 mRNA level in normal chow diet fed C57BL/6J mouse at 40 mg/kg, ip administered every 2 days for 11 weeks by qPCR analysis; format: ADME, organism-based; settings: in vivo
Procedure, shortened: (§1)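 Male mice, 8 weeks old, kept on normal chow throughout and dosed i.p. every 2 days in corn oil vehicle for 11 weeks. Body weight gain, liver/body weight ratio, and liver mRNA of the indicated genes were measured at sacrifice; mean ± SEM, n = 5 per group where stated.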

[2] = Toxicity in high fat diet fed C57BL/6J mouse assessed as serum ALT level at 40 mg/kg, ip administered every 2 days for 11 weeks (reference value: 63.3 +/- 26.9 U/L); format: organism-based; settings: in vivo
HEK293 [3] = assay: Growth inhibition of HEK293 cells harboring Wnt after 24 hrs by CellTiter-Fluor assay; format: cell-based; settings: human, hek293, 24 h
Procedure, shortened: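 HEK293 cells stably carrying the TOPFlash reporter were plated at 2000/well in DMEM with 10% FBS and incubated overnight. Compound was added with recombinant human Wnt-3a, then incubated 24 h at 37 °C. CellTiter-Fluor reagent was added and fluorescence read after 30 min at 37 °C.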

[4] = Oral bioavailability in mouse at 10 mg/kg administered as single dose by LC-MS analysis; format: ADME, organism-based; settings: in vivo
[5] = Toxicity in normal chow diet fed C57BL/6J mouse assessed as serum AST level at 40 mg/kg, ip administered every 2 days for 11 weeks (reference value: 119 +/- 28.3 U/L); format: organism-based; settings: in vivo
HEK293 [6] = assay: Inhibition of Wnt3a activated Wnt/beta-catenin/Axin signaling (unknown origin) expressed in HEK293 cells assessed as stabilization of Axin1 protein at 1 to 10 uM after 2 hrs by Western blot method; format: cell-based; settings: Homo sapiens
Procedure, shortened: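 HEK293 cells stimulated with WNT3a were treated with compound for 2 h. Cells were lysed in 10 mM HEPES, 100 μM EDTA, 10 mM KCl, 0.5% NP40, protein was quantified by BCA, and β-catenin and Axin1 were resolved on 10% SDS-PAGE and immunoblotted.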

[7] = Inhibition of Wnt/beta-catenin signaling (unknown origin) expressed in HEK293 cells harboring siRNA after 24 hrs by luciferase reporter gene assay; format: cell-based; settings: Homo sapiens, HEK293, 24 h
Mus musculus [8] = assay: Effect on hepatic FGF21 mRNA level in normal chow diet fed C57BL/6J mouse at 40 mg/kg, ip administered every 2 days for 11 weeks by qPCR analysis; format: ADME, organism-based; settings: in vivo; procedure, shortened: as §1
HEK293 [9] = assay: Inhibition of LiCl-activated Wnt/beta-catenin/Axin signaling (unknown origin) expressed in HEK293 cells assessed as degradation of beta-catenin by measuring decrease in beta-catenin protein expression after 24 hrs by Western blot method; format: cell-based; settings: Homo sapiens
Procedure, shortened: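 HEK293 cells were treated with compound in the presence of lithium chloride for 24 h. Lysis buffer contained 10 mM HEPES, 100 μM EDTA, 10 mM KCl, 0.5% NP40 and inhibitors. Protein was quantified by BCA, resolved on 10% SDS-PAGE, and immunoblotted for β-catenin.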

Mus musculus [10] = assay: Decrease in hepatic triglyceride content in high fat diet fed C57BL/6J mouse at 40 mg/kg, ip administered every 2 days for 11 weeks; format: functional, organism-based
Procedure, shortened: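 Male mice, 8 weeks old, 24–27 g, given a 45% kcal fat diet for 6 weeks, then dosed i.p. every 2 days in corn oil vehicle with the diet continued. Sacrifice was about 24 h after the last dose. Liver was examined by H&E. Liver and serum triglyceride were measured by kit. Serum chemistry was included, and liver/body weight ratio was calculated.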

Mus musculus [11] = assay: Effect on hepatic ACC1 mRNA level in normal chow diet fed C57BL/6J mouse at 40 mg/kg, ip administered every 2 days for 11 weeks by qPCR analysis; format: ADME, organism-based; settings: in vivo; procedure, shortened: as §1
HEK293 [12] = assay: Inhibition of Wnt/beta-catenin/Axin signaling (unknown origin) expressed in HEK293 cells assessed as decrease in CycD1 mRNA level after 48 hrs by qPCR analysis; format: cell-based; settings: Homo sapiens
Procedure, shortened: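 HEK293 cells were treated with compound for 48 h, harvested in TRIzol, and Wnt target gene mRNA was quantified by qPCR.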

HEK293 [13] = assay: Inhibition of Wnt (unknown origin)/FLAG-tagged human beta-catenin S33Y mutant signaling expressed in HEK293 cells harboring TCF/LEF-responsive luciferase at 100 nM measured after 24 hrs by luciferase reporter gene assay; format: cell-based
Procedure, shortened: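 HEK293 cells were transfected for 16 h with TOPFlash or FOPFlash, Renilla, and pcDNA3 wild-type or S33Y β-catenin. Compound was then added for a further 24 h. Firefly/Renilla dual-luciferase ratio was the read-out.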

HEK293 [14] = assay: Growth inhibition of unstimulated HEK293 cells up to 100 uM after 72 hrs by CellTiter-Fluor assay; format: cell-based; settings: human, hek293, 72 h
Procedure, shortened: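 Unstimulated HEK293 cells were plated at 3.5×10^5/well and grown for 24 h, then incubated with compound for 72 h. Viability was read with CellTiter-Fluor.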

[15] = Toxicity in normal chow diet fed C57BL/6J mouse assessed as serum creatinine level at 40 mg/kg, ip administered every 2 days for 11 weeks by Jaffe's reaction analysis (reference value: 0.2 +/- 0.01 mg/dl); format: organism-based; settings: in vivo
Mus musculus [16] = assay: Decrease in hepatic SREBP1 mRNA level in high fat diet fed C57BL/6J mouse at 40 mg/kg, ip administered every 2 days for 11 weeks by qPCR analysis; format: functional, organism-based
Procedure, shortened: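 Male mice, 8 weeks old, fed a 45% kcal fat diet for 6 weeks, then dosed i.p. every 2 days in corn oil vehicle for 11 weeks. Liver mRNA of the indicated genes was quantified at sacrifice; mean ± SEM, n = 5 per group.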

[17] = Toxicity in high fat diet fed C57BL/6J mouse assessed as serum cholesterol level at 40 mg/kg, ip administered every 2 days for 11 weeks (reference value: 316 +/- 25 mg/dl); format: organism-based; settings: in vivo

For `Cc1ccccc1-n1nnc(C(=O)Nc2ccc3ccccc3n2)c1C`, the Activity (Mus musculus [1]) was “Non-Toxic”, the Activity [2] was 21 U/L and the “growth inhibition (GI)” value (HEK293 [3]) was “Non-Toxic”. The bioavailability [4] was 21%, the Activity [5] was 74.5 U/L and the inhibition (HEK293 [6]) was “Active”. The IC50 [7] was 20 nM, the Activity (Mus musculus [8]) was “Non-Toxic” and the inhibition (HEK293 [9]) was “Active”. The Activity (Mus musculus [10]) was “Active”, the Activity (Mus musculus [11]) was “Non-Toxic” and the inhibition (HEK293 [12]) was “Active”. For the same compound, the inhibition (HEK293 [13]) was “Active”, the “growth inhibition (GI)” value (HEK293 [14]) was “Non-Toxic” and the Activity [15] was 0.2 mg/dL. The Activity (Mus musculus [16]) was “Active” and the Activity [17] was 223 mg/dL.

— ChEMBL document CHEMBL4371095, “Triazole-Based Inhibitors of the Wnt/β-Catenin Signaling Pathway Improve Glucose and Lipid Metabolisms in Diet-Induced Obese Mice” (J Med Chem, 2019)
